# From PubChem BioAssay
# The full list was thinned out, with hits kept by preference.
# Fibroblast inh – antiproliferative effect on LL 47 fibroblasts – human, LL 47 cells, CellTiter-Glo luminescence, primary screen; 85,000 compounds, 1.1% hits; LL 47 human lung fibroblast viability, ATP luminescence; active compounds read low; viability, % at 10 µM;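 active means viability at or below 50% in the single dose screen; inactive means viability above 50%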;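 further: compound exposure lasted 72 h before the ATP readout; 100% = median luminescence of untreated cell-only wells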
#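 Test system: LL 47 human lung fibroblasts / Quantity: 1,150 cells in each well / Medium: IMEM growth medium with 15% fetal bovine serum / Incubation: 72 h compound exposure at 37 °C after overnight plating / Detection: CellTiter-Glo luminescence measuring cellular ATP / Read-out: % viability versus median cells-only luminescence / Benchmarks: cell-only wells, no compound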
# bCat KO growth – primary screen for growth suppressors in beta-catenin knockout HCT116 cells (colon tumor, human); 140,000 compounds, 1.5% hits; HCT116 beta-catenin knockout viability, CellTiter-Glo, 60 h; active compounds read low; viability, % at 10 µM; AID 818, 2007;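 active means viability at or under a set limit, the compound median less 4 SD, cut at about 6% in these data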;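 further: 0% = Hyamine 1622 control at 20 µM and 100% = untreated cell control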
# H69AR growth 86K – proliferation blockers of H69AR lung cancer cells, primary screen, cell-based, human, 86K library; H69AR lung tumor viability, ATP luminescence, 72 h; active compounds read low; viability, % at 10 µM; 85,000 compounds, 6% hits;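 active means viability at or below 40%; inactive means viability above 40%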;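 further: multidrug resistant small cell line overexpressing MRP-1 efflux transporter; 100% = mean luminescence of untreated control wells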
# PTEN del growth – growth suppression of PTEN-null HCT116, primary screen, cell-based, CellTiter-Glo; HCT116 PTEN-null viability, 60 h; active compounds read low; viability, % at 10 µM; 140,000 compounds, 1.2% hits; AID 827, 2007;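 active means viability at or below a set limit, 4 SD under the median of all tested compounds, cut at about 3.7% in these data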;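 further: PTEN knockout HCT116 line with beta catenin targeted HCT116 as companion control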
# HUVEC prolif 384 – inhibitors of HUVEC proliferation, primary screen, cell-based, 384-well; CellTiter-Glo luminescence, 72 h; active compounds read low; viability, % at 10 µM (by protocol); 86,000 compounds, 1.1% hits;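 active means viability at or below 30%; inactive means viability above 30%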;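 further: 100% = median luminescence of DMSO-only cell control wells on each plate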
# The depositor's hits bear a star; nt = no result given.
SMILES,Fibroblast inh,bCat KO growth,H69AR growth 86K,PTEN del growth,HUVEC prolif 384
COC(=O)c1sc2nc(C)c([N+](=O)[O-])c(C)c2c1N,nt,90,nt,83,nt
O=C(c1cc2ccccc2oc1=O)N1CCN(c2ncccn2)CC1,105,95,105,103,88
Cc1cc2nc(C)n(CCCN)c2cc1C,73,60,13*,70,93
CC(=O)NC(Cc1cccc(C)c1)C(=O)NC1CCN(C(=O)c2ccc([N+](=O)[O-])cc2)CC1 (stereo not drawn),nt,89,nt,81,nt
Cc1ccc(C(=O)CC2(O)C(=O)N(Cc3ccc4c(c3)OCO4)c3ccccc32)cc1 (stereo not drawn),99,31,44,25,97
O=C(N/N=C/C(Cl)=C\c1ccccc1)c1cnccn1,96,4.0*,60,6,93
CCOC(=O)CNC(=O)CSc1nc2cccnc2n1Cc1ccccc1,103,92,93,91,105
O=C(Nc1ccc(CN2CCOCC2)cc1)c1ccc(-c2cccc(Cl)c2)o1,71,1.9*,31*,4,45
CCOC(=O)Cc1csc(NC(=O)c2ccc(Cl)nc2)n1,96,61,29*,53,83
N/C(=N\OC(=O)/C=C/c1ccccc1)c1ccccc1,105,93,39*,99,83
Cc1ccc(N(CC(O)CN2CCCC2)S(=O)(=O)c2ccc(C)cc2)cc1 (stereo not drawn),nt,90,nt,83,nt
N#C/C(=C(/O)COC(=O)CCC1CCCCC1)c1nc2ccccc2[nH]1,60,17,25*,16,74
COc1ccc(C(c2nnnn2C(C)(C)C)N2CCN(c3nc4ccccc4s3)CC2)cc1 (stereo not drawn),100,77,83,72,96
O=c1cc(-c2ccccc2)[nH]c2nc3ccccc3n12,66,21,14*,17,53
COc1ccc(-c2cc(C3CC3)nc(SCC(=O)c3cccs3)c2C#N)cc1,nt,74,nt,81,nt
Cc1ccc(-c2nn3c(C)nnc3s2)cc1NC(=O)c1ccc(-c2ccc(Cl)cc2Cl)o1,6.5*,2.3*,104,3.2*,6.5*
COc1ccc(-c2nc(C#N)c(NCCCn3ccnc3)o2)cc1OC,109,81,91,81,106
Cc1cccc(-n2c(=O)[nH]c3c(C(N)=O)nc(-c4ccccc4Cl)nc32)c1,53,1.8*,2.5*,1.5*,89
O=[N+]([O-])c1ccc(-n2nnnc2-c2ccccc2)c([N+](=O)[O-])c1,nt,0.6*,nt,0.6*,nt
COc1ccc(C(C(=O)NC2CCCCC2)N(C(=O)CCl)c2cccc(Cl)c2)cc1 (stereo not drawn),nt,2.3*,nt,1.6*,nt
Cc1noc(C)c1CSc1nc2ccccc2c(=O)n1-c1ccc(F)cc1F,61,22,23*,20,51
Cc1ccc(CSCCNS(=O)(=O)c2ccc(C)cc2)cc1,nt,97,nt,91,nt
O=C(N/N=C/C=C/c1ccc(Br)cc1)C(O)c1ccccc1 (stereo not drawn),nt,84,nt,87,nt
CCNc1ccc(Br)cc(C(=O)/C=C/c2ccc(Cl)cc2)c1=O,nt,7,nt,4,nt
CC(=O)n1nc(-c2ccccc2)nc1NCc1ccc(F)cc1,98,67,90,69,85
SMILES,Fibroblast inh,bCat KO growth,H69AR growth 86K,PTEN del growth,HUVEC prolif 384
Cc1ccc(-n2ncc3c(NCCCOC(C)C)ncnc32)c(C)c1,98,74,37*,69,97
CSc1ncccc1C(=O)Nc1nc2ccc(Oc3ccccc3)cc2s1,nt,77,nt,70,nt
COc1ccccc1NC(=S)N(Cc1ccco1)Cc1cc2cccc(C)c2[nH]c1=O,nt,90,nt,73,nt
O=C(CCCOc1ccc(Cl)cc1Cl)NN1CCOCC1,nt,97,nt,106,nt
O=S(=O)(NC1=NCCC1)c1cccc(NC(=S)NCCc2ccccc2)c1,nt,85,nt,91,nt
Cc1ccc(-c2c[n+](CC(=O)OCc3ccccc3)c3n2CCC3)cc1,nt,94,nt,100,nt
CCNc1nc(NCC)n2c(SCC(=O)Nc3ccccc3[N+](=O)[O-])nnc2n1,nt,94,nt,96,nt
O=c1c2ccccc2nc(SCc2nc3ccccc3s2)n1CCCO,nt,79,nt,75,nt
Cc1cccc2sc(NNC(=O)c3ccc(S(=O)(=O)N4CC(C)CC(C)C4)cc3)nc12 (stereo not drawn),nt,2.2*,nt,1.9*,nt
O=C(Nc1cccc(-c2nc3ccccc3[nH]2)c1)c1cccc(NC(=O)c2ccco2)c1,13*,10,1.2*,55,1.9*
CCc1nnc(NC(=O)CSc2nccn2-c2cccc(C)c2C)s1,91,41,18*,33,82
